Measured values published in ChEMBL document CHEMBL4033643, “Synthesis and in vitro antitumour activity of crassalactone D, its stereoisomers and novel cinnamic ester derivatives” (Eur J Med Chem, 2017).
The source made the active and inactive calls. The rule behind the calls is not given here.

How the values were obtained:
K562 [1] = assay: Cell cycle arrest in human K562 cells assessed as total cell levels at M4 phase at IC50 after 72 hrs by propidium iodide staining based flow cytometry (reference value: 0.50%); type: functional
K562 [2] = assay: Cell cycle arrest in human K562 cells assessed as total cell levels at G0/G1 phase at IC50 after 72 hrs by propidium iodide staining based flow cytometry (reference value: 39.97%); type: functional
K562 [3] = assay: Cell cycle arrest in human K562 cells assessed as accumulation at G0/G1 phase at IC50 after 72 hrs by propidium iodide staining based flow cytometry (reference value: 38.48%); type: functional
K562 [4] = assay: Cytotoxicity against human K562 cells assessed as reduction in cell viability after 72 hrs by MTT assay; type: functional, cell-based; settings: K562, 72 h
K562 [5] = assay: Induction of apoptosis in human K562 cells assessed as specific apoptosis by Annexin V-FITC/propidium iodide staining based flow cytometry; type: functional; design: concentration or dose not given beside the values
K562 [6] = assay: Induction of apoptosis in human K562 cells assessed as increase in caspase 3 expression level by Western blot analysis; type: functional, cell-based
Method in brief: (§1)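 Western blot of treated K562 cells for Bcl-2, Bax, activated caspase 3 and cleaved PARP (85 kDa fragment). Blots developed by ECL, with band expression quantified by densitometry against an untreated control sample.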

K562 [7] = assay: Cell cycle arrest in human K562 cells assessed as total cell levels at G2/M phase at IC50 after 72 hrs by propidium iodide staining based flow cytometry (reference value: 14.31%); type: functional
K562 [8] = assay: Cell cycle arrest in human K562 cells assessed as accumulation at sub G1 phase at IC50 after 72 hrs by propidium iodide staining based flow cytometry (reference value: 1.48%); type: functional
K562 [9] = assay: Induction of apoptosis in human K562 cells assessed as decrease in Bcl-2 expression level by Western blot analysis; type: functional, cell-based; method in brief: as §1
Jurkat = assay: Cytotoxicity against human Jurkat cells assessed as reduction in cell viability after 72 hrs by MTT assay; type: functional, cell-based
K562 [10] = assay: Induction of apoptosis in human K562 cells assessed as gated late apoptotic cells by Annexin V-FITC/propidium iodide staining based flow cytometry (reference value: 0.88%); type: functional
K562 [11] = assay: Cell cycle arrest in human K562 cells assessed as total cell levels at S phase at IC50 after 72 hrs by propidium iodide staining based flow cytometry (reference value: 36.49%); type: functional
A549 = assay: Cytotoxicity against human A549 cells assessed as reduction in cell viability after 72 hrs by MTT assay; type: functional, cell-based; settings: A549, 72 h
MDA-MB-231 = assay: Cytotoxicity against human MDA-MB-231 cells assessed as reduction in cell viability after 72 hrs by MTT assay; type: functional, cell-based; settings: MDA-MB-231, 72 h
K562 [12] = assay: Cell cycle arrest in human K562 cells assessed as accumulation at G2/M phase at IC50 after 72 hrs by propidium iodide staining based flow cytometry (reference value: 19.01%); type: functional
HeLa = assay: Cytotoxicity against human HeLa cells assessed as reduction in cell viability after 72 hrs by MTT assay; type: functional, cell-based
K562 [13] = assay: Induction of apoptosis in human K562 cells assessed as increase in Bax expression level by Western blot analysis; type: functional, cell-based; method in brief: as §1
K562 [14] = assay: Induction of apoptosis in human K562 cells assessed as increase in cleaved PARP expression level by Western blot analysis; type: functional, cell-based; method in brief: as §1
K562 [15] = assay: Induction of apoptosis in human K562 cells assessed as gated necrotic cells by Annexin V-FITC/propidium iodide staining based flow cytometry (reference value: 0.24%); type: functional
MCF7 = assay: Cytotoxicity against human MCF7 cells assessed as reduction in cell viability after 72 hrs by MTT assay; type: functional, cell-based; settings: MCF7, 72 h
K562 [16] = assay: Induction of apoptosis in human K562 cells assessed as total viable cells by Annexin V-FITC/propidium iodide staining based flow cytometry (reference value: 92.45%); type: functional
K562 [17] = assay: Induction of apoptosis in human K562 cells assessed as specific necrosis by Annexin V-FITC/propidium iodide staining based flow cytometry; type: functional; design: concentration or dose not given beside the values
K562 [18] = assay: Induction of apoptosis in human K562 cells assessed as total late apoptotic cells by Annexin V-FITC/propidium iodide staining based flow cytometry (reference value: 0.77%); type: functional
HL-60 = assay: Cytotoxicity against human HL60 cells assessed as reduction in cell viability after 72 hrs by MTT assay; type: functional, cell-based; settings: HL-60, 72 h
MRC5 = assay: Cytotoxicity against human MRC5 cells assessed as reduction in cell viability after 72 hrs by MTT assay; type: cell-based; settings: MRC5, 72 h
K562 [19] = assay: Induction of apoptosis in human K562 cells assessed as total early apoptotic cells by Annexin V-FITC/propidium iodide staining based flow cytometry (reference value: 3.07%); type: functional
K562 [20] = assay: Induction of apoptosis in human K562 cells assessed as gated early apoptotic cells by Annexin V-FITC/propidium iodide staining based flow cytometry (reference value: 3.18%); type: functional
K562 [21] = assay: Induction of apoptosis in human K562 cells assessed as total necrotic cells by Annexin V-FITC/propidium iodide staining based flow cytometry (reference value: 0.23%); type: functional
K562 [22] = assay: Induction of apoptosis in human K562 cells assessed as gated viable cells by Annexin V-FITC/propidium iodide staining based flow cytometry (reference value: 95.78%); type: functional
Raji = assay: Cytotoxicity against human Raji cells assessed as reduction in cell viability after 72 hrs by MTT assay; type: functional, cell-based
K562 [23] = assay: Cell cycle arrest in human K562 cells assessed as accumulation at S phase at IC50 after 72 hrs by propidium iodide staining based flow cytometry (reference value: 41.03%); type: functional

Row | SMILES | Activity (K562 [1]) [%] | Activity (K562 [2]) [%] | Activity (K562 [3]) [%] | IC50 (K562 [4]) [µM] | Activity (K562 [5]) [%] | Activity (K562 [6]) | Activity (K562 [7]) [%] | Activity (K562 [8]) [%] | Activity (K562 [9]) | IC50 (Jurkat) [µM] | Activity (K562 [10]) [%] | Activity (K562 [11]) [%] | IC50 (A549) [µM] | IC50 (MDA-MB-231) [µM] | Activity (K562 [12]) [%] | IC50 (HeLa) [µM] | Activity (K562 [13]) | Activity (K562 [14]) | Activity (K562 [15]) [%] | IC50 (MCF7) [µM] | further results
1 | O=C1C=C[C@@]2(C[C@H](OC(=O)/C=C/c3ccc([N+](=O)[O-])cc3)[C@H](c3ccccc3)O2)O1 | 33.19 | 24.92 | 30.15 | 2.22 | 70.03 | Active | 6.42 | 40.08 | Active | 4.03 | 1.62 | 18.76 | 0.85 | 1.25 | 7.07 | 24.8 | inactive | Active | 2.29 | 4.31 | Activity (K562 [16]): 11.93%; Activity (K562 [17]): 1.76%; Activity (K562 [18]): 0.73%; IC50 (HL-60): 4.36 µM; IC50 (MRC5): > 100 µM; Activity (K562 [19]): 31.35%; Activity (K562 [20]): 69.6%; Activity (K562 [21]): 1.03%; Activity (K562 [22]): 26.49%; IC50 (Raji): 1.64 µM; Activity (K562 [23]): 22.7%
2 | COc1ccc(/C=C/C(=O)O[C@H]2C[C@@]3(C=CC(=O)O3)O[C@H]2c2ccccc2)cc1 | 2.89 | 42.31 | 47.26 | 1.02 | 2.36 | Active | 18.76 | 3.23 | Active | 2.54 | 0.29 | 26.32 | 0.45 | 2.69 | 20.11 | 9.94 | inactive | Active | 2.44 | 3.25 | Activity (K562 [16]): 91.77%; Activity (K562 [17]): 1.6%; Activity (K562 [18]): 0.28%; IC50 (HL-60): 2.25 µM; IC50 (MRC5): > 100 µM; Activity (K562 [19]): 1.36%; Activity (K562 [20]): 1.42%; Activity (K562 [21]): 2.34%; Activity (K562 [22]): 95.84%; IC50 (Raji): 3.05 µM; Activity (K562 [23]): 29.4%
3 | O=C1C=C[C@@]2(C[C@H](OC(=O)/C=C/c3ccccc3)[C@H](c3ccccc3)O2)O1 | 8.27 | 18.23 | 27.11 | 4.65 | 6.76 | Active | 12.13 | 12.49 | Active | 1.02 | 10.47 | 27.97 | 0.25 | 3.64 | 18.24 | 58.5 | inactive | Active | 8.36 | 11.4 | Activity (K562 [16]): 24.8%; Activity (K562 [17]): 28.29%; Activity (K562 [18]): 8.34%; IC50 (HL-60): 9.65 µM; IC50 (MRC5): > 100 µM; Activity (K562 [19]): 39.85%; Activity (K562 [20]): 50.03%; Activity (K562 [21]): 6.66%; Activity (K562 [22]): 31.14%; IC50 (Raji): 2.28 µM; Activity (K562 [23]): 42.16%
